We go through ten compounds from ChEMBL document CHEMBL1153287, “First small molecular inhibitors of T. brucei dolicholphosphate mannose synthase (DPMS), a validated drug target in African sleeping sickness” (Bioorg Med Chem Lett, 2009).

Data set [1] has as its system Trypanosoma brucei. The experiment in a line: Antitrypanosomal activity against Trypanosoma brucei 427. It counts as functional. As to conditions: read-out: ED50 (the source's name). In outline: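 Bloodstream-form T. brucei strain 427 in culture; viability read by Alamar Blue; ED50 in μM; each experiment run at least in duplicate.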
Data set [2] concerns Trypanosoma brucei. Nature of the data set: Inhibition of Trypanosoma brucei DPMS expressed in Escherichia coli assessed as residual enzyme activity at 1 mM relative to untreated control. The method in brief:
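Recombinant full-length membrane-bound T. brucei DPMS in E. coli membranes (70 ng/ml total protein). Buffer: 50 mM Na–Hepes pH 7.4, 25 mM KCl, 5 mM MgCl2, 5 mM MnCl2, 0.1% n-octyl-glucopyranoside. Substrates: dehydrofarnesol-phosphate and GDP-[3H]Man. Inhibitor at 1 mM; 10 min at 30 °C. Lipids extracted in CHCl3:MeOH, butanol phase counted. Activity relative to a no-inhibitor control.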

Data set [3] deals with Trypanosoma brucei. Nature of the data set: Inhibition of glycosylphosphatidylinositol anchor biosynthesis in Trypanosoma brucei 117 cell-free system assessed as reduction of Manalpha1-2Manalpha1-6Manalpha1-4GlcNH2-(acyl)PI formation. It counts as functional. The method in brief: (§1)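 Cell-free GPI synthesis using bloodstream T. brucei variant 117 membranes, 1 × 10^7 cell equivalents per assay. Membranes washed in Hepes pH 7.4/KCl/MgCl2 buffer with TLCK and leupeptin. Reaction in buffer with MnCl2, tunicamycin and dithiothreitol. Labelled with GDP-[3H]Man plus 1 mM UDP-GlcNAc. Inhibitor in DMSO, 1 mM final.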

Data set [4] can be described thus: Cytotoxicity against human HeLa cells by alamar blue assay. It counts as cell-based. The note with it: read-out: ED50 (the source's name). In outline:
(§2)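 HeLa cells treated at 0.1 and 1.0 mM final; viability by Alamar Blue; inhibition expressed relative to a DMSO-only control.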

The nature of data set [5]: Cytotoxicity against human HeLa cells assessed as growth inhibition at 1 mM by alamar blue assay. It is filed as cell-based. In outline:
as §2
For orientation: Alamar Blue is a resazurin reagent that responds to reducing activity.

Data set [6] relates to Trypanosoma brucei. Nature of the data set: Inhibition of Trypanosoma brucei 117 DPMS-mediated glycosylphosphatidylinositol anchor biosynthesis assessed as reduction of dolicholphosphate-mannose formation. The method in brief: as §1
The test system of data set [7] is Trypanosoma brucei. Nature of the data set: Inhibition of glycosylphosphatidylinositol anchor biosynthesis in Trypanosoma brucei 117 cell-free system assessed as reduction of Manalpha1-6Manalpha1-4GlcNH2-PI formation formation. It is filed as functional. The method in brief:
as §1

In data set [8] the test system is Trypanosoma brucei. The experiment in a line: Inhibition of glycosylphosphatidylinositol anchor biosynthesis in Trypanosoma brucei 117 cell-free system assessed as reduction of Manalpha1-2Manalpha1-6Manalpha1-4GlcNH2-PI formation. It counts as functional. In outline: as §1
In data set [9] the test system is Trypanosoma brucei. The experiment in a line: Inhibition of glycosylphosphatidylinositol anchor biosynthesis in Trypanosoma brucei 117 cell-free system assessed as reduction of Manalpha1-4GlcNH2-PI formation. It is filed as functional. In outline: as §1
For data set [10], the system named is Trypanosoma brucei. The experiment in a line: Inhibition of glycosylphosphatidylinositol anchor biosynthesis in Trypanosoma brucei 117 cell-free system assessed as reduction of ethanolamine-P-Manalpha1-2Manalpha1-6Manalpha1-4GlcNH2-PI formation. It counts as functional. The method in brief: as §1

Structures are written as SMILES. Active and inactive are the calls of the source. No cut-off for these calls is given here. A value given as a limit tells only on which side of the number the result lay.

With `O=C(O)CN1C(=O)/C(=C/c2ccc(Cl)cc2)SC1=S`, the EC50 in data set [1] turned out to be 398 µM. Further, in data set [2], the Activity came out at 86%.
With `O=C(O)CN1C(=O)/C(=C/c2ccc(OCc3ccccc3)cc2)SC1=S`, the EC50 in data set [1] came to 338 µM. In data set [2], the Activity came out at 10%. Further, the inhibition entry in data set [3], in [7], in [8], in data set [9] and in data set [10] was “Active” each time. Moreover, the CC50 in data set [4] is above 1000 µM. The inhibition (commonly how much of the control response was suppressed) at 1000 µM in data set [5] is 20%. Moreover, the inhibition entry in data set [6] was “inactive”.
On to `C#Cc1ccc(/C=C2\SC(=S)N(CC(=O)O)C2=O)cc1`, for which the EC50 in [1] was above 1000 µM. Also, the Activity in data set [2] was found to be 94%. In addition, the inhibition at 1000 µM in data set [5] stood at 20%.
For the compound `O=C(O)CN1C(=O)/C(=C/c2cccc(O)c2)SC1=S`, the EC50 in [1] stood at 345 µM. The Activity in data set [2] was found to be 90%.
Regarding `O=C(O)CN1C(=O)/C(=C/c2ccc(O)cc2)SC1=S`, the EC50 in data set [1] came to 427 µM. Besides, in [2], the Activity is 70%. Further, the inhibition result in data set [3], in [6], in data set [7], in data set [8], in [9] and in data set [10] was “Active” each time. The CC50 in [4] is above 1000 µM.
Take `O=C(O)CN1C(=O)/C(=C/c2ccc(OCc3ccccc3)c(OCc3ccccc3)c2)SC1=S`: in [1], the EC50 is 492 µM. Also, the Activity in data set [2] stood at 20%. Besides, the inhibition entry in [3], in [6], in data set [7], in [8], in data set [9] and in [10] was “Active” in each case. Moreover, the CC50 in data set [4] was above 1000 µM.
As to `O=C(O)CN1C(=O)/C(=C/c2cccc(OCc3ccccc3)c2)SC1=S`, in data set [1], the EC50 amounted to 96 µM. The Activity in data set [2] was determined as 23%. The CC50 in data set [4] was above 1000 µM.
Consider `O=C(O)CN1C(=O)/C(=C/c2ccccc2O)SC1=S`, for which the EC50 in data set [1] came to 107 µM. Besides, the Activity in [2] was 23%. In addition, the inhibition entry in data set [3], in data set [7], in [8], in data set [9] and in data set [10] was “Active” each time. Further, the CC50 in [4] was above 1000 µM. Further, the inhibition entry in [6] is “inactive”.
Turning to `O=C(O)CN1C(=O)/C(=C/c2ccccc2)SC1=S`, the EC50 in data set [1] was determined as 232 µM. The Activity in [2] was 42%. For the same compound, the CC50 in data set [4] was above 1000 µM.
As to `N#Cc1ccc(/C=C2\SC(=S)N(CC(=O)O)C2=O)cc1`, the EC50 in data set [1] came out at 244 µM. In addition, the Activity in data set [2] is 73%.
